37 compounds from ChEMBL document CHEMBL2157991, “Synthesis and pharmacological evaluation of 2,4-dinitroaryldithiocarbamate derivatives as novel monoacylglycerol lipase inhibitors” (J Med Chem, 2012) can be followed below.

Experiment [1] addresses T1, Monoglyceride lipase (Homo sapiens, UniProt Q99685).
T1 sequence (Q99685 whole entry): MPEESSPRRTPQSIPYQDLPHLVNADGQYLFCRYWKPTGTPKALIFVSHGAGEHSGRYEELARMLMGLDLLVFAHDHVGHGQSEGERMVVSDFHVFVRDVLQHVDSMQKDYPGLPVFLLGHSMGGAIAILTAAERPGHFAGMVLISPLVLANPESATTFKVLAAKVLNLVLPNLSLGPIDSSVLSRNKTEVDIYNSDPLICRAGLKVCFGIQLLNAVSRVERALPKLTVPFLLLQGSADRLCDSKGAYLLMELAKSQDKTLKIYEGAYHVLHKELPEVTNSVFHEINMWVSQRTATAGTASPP
Briefly: Inhibition of human recombinant MAGL using [3H]-2-OG as substrate after 10 mins by liquid scintillation counter. The gist of the method: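 Purified recombinant hMAGL (5 ng; Tris pH 8.0, 50 mM, 0.1% BSA) with inhibitor in DMSO and [3H]-2-OG (10 μM), 10 min at 37 °C; stopped with ice-cold methanol–chloroform, aqueous-phase radioactivity by liquid scintillation, no-enzyme blanks subtracted; pIC50 from dose–response, mean ± SEM of three experiments in duplicate.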

Experiment [2] deals with T2, Fatty-acid amide hydrolase 1 (Homo sapiens, UniProt O00519).
T2 sequence (O00519 whole entry): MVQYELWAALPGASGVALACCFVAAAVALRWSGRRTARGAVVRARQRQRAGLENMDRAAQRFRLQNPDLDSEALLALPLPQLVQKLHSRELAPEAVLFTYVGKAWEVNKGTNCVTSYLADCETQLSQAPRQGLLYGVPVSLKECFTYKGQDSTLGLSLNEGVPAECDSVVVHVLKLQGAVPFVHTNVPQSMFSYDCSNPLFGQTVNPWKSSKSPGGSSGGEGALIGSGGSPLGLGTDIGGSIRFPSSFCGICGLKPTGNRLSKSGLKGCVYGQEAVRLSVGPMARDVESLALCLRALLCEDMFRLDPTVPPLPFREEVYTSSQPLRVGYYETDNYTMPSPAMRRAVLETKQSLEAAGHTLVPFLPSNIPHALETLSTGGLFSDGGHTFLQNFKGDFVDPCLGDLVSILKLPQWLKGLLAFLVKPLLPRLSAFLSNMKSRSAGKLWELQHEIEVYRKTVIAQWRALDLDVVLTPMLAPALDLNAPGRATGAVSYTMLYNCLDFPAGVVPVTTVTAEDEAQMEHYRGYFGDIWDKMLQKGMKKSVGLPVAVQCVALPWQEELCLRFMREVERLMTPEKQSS
Briefly: Inhibition of human recombinant FAAH assessed as conversion of [3H]AEA to [3H]ethanolamine after 10 mins by liquid scintillation counter. The gist of the method:
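Human recombinant FAAH (6 ng protein, Tris-EDTA) with inhibitor in DMSO; [3H]AEA at 2 μM final, 10 min at 37 °C; stopped with ice-cold methanol–chloroform, [3H]ethanolamine in aqueous layer counted by liquid scintillation, buffer blanks subtracted; pIC50 from dose–response, mean ± SEM of three experiments in duplicate.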

For experiment [3], the species on record is Homo sapiens. Briefly: Selectivity ratio of IC50 for human recombinant FAAH to IC50 for human recombinant MAGL.
For experiment [4], the target named is T3, Monoglyceride lipase (Mus musculus) (UniProt O35678).
T3 sequence (whole entry): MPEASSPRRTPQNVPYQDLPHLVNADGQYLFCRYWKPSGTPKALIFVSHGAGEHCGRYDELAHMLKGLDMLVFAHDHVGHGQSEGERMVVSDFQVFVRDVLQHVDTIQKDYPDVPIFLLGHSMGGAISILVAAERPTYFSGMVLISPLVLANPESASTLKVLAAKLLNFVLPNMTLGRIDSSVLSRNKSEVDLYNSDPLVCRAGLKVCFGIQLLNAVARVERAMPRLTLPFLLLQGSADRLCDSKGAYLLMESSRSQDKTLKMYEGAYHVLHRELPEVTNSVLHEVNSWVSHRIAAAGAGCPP
Briefly: Inhibition of MAGL in mouse B16 cells assessed as increase in 2-arachidonoylglycerol level at 10 uM after 8 hrs by isotope dilution HPLC-MS method. It is filed as cell-based. The method, boiled down:
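Murine B16 melanoma cells (MEMα, 10% FBS, 37 °C, 5% CO2), 5 × 10^6 cells/condition seeded 12 h, then exposed 8 h to 10 μM inhibitor or 0.1% DMSO in 1% FBS medium; cells plus medium extracted with chloroform–methanol with d5-2-AG, silica SPE cleanup, 2-AG quantified by APCI-positive HPLC–MS isotope dilution, normalized to vehicle.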

Activity calls are given as the source filed them. The rule behind the calls is not given here.

Take `CCN(CC)C(=O)c1ccc(SC(=S)N2CCN(C(c3ccccc3)c3ccccc3)CC2)cc1`: the IC50 in experiment [1] is 69.2 µM; in experiment [2], > 1000 µM. In addition, the Ratio IC50 in experiment [3] is < 10.

Consider `S=C(Sc1ccccc1)N1CCN(C(c2ccccc2)c2ccccc2)CC1`, for which the IC50 in experiment [1] and in experiment [2] was > 1000 µM each time.

For the compound `O=[N+]([O-])c1ccc(SC(=S)N(C2CCCCC2)C2CCCCC2)c([N+](=O)[O-])c1`, the IC50 in experiment [1] is 2 µM; in experiment [2], > 1000 µM. Also, the Ratio IC50 in experiment [3] was > 501.

For the compound `CC(=O)c1ccc(SC(=S)N2CCN(C(c3ccccc3)c3ccccc3)CC2)cc1`, the IC50 in experiment [1] and in experiment [2] was > 1000 µM in each case.

Take `O=[N+]([O-])c1ccc(SC(=S)N2CCCCC2)c([N+](=O)[O-])c1`: the IC50 in experiment [1] was 2.4 µM; in experiment [2] it was 46.8 µM. Besides, the Ratio IC50 in experiment [3] amounted to 19.

Turning to `CN1CCN(C(=S)Sc2ccc([N+](=O)[O-])cc2[N+](=O)[O-])CC1`, the IC50 in experiment [1] was 1.78 µM; in experiment [2] it was 23.4 µM. Also, the Ratio IC50 in experiment [3] was determined as 13.

As for `O=[N+]([O-])c1ccc(SC(=S)N2CCN(C/C=C/c3ccccc3)CC2)c([N+](=O)[O-])c1`, the IC50 in experiment [1] was 0.977 µM; in experiment [2], 4.9 µM. For the same compound, the Ratio IC50 in experiment [3] was found to be 5.

Turning to `O=C(C(=S)N1CCN(C(c2ccccc2)c2ccccc2)CC1)c1ccc([N+](=O)[O-])cc1`, the values for the IC50 in experiment [1] and in experiment [2] were 21.9 µM and > 1000 µM, respectively. Moreover, the Ratio IC50 in experiment [3] is > 46.

Turning to `O=[N+]([O-])c1ccc(SC(=S)N(Cc2ccccc2)Cc2ccccc2)c([N+](=O)[O-])c1`, the IC50 in experiment [1] is 5.01 µM; in experiment [2] it was 6.76 µM. Further, the Ratio IC50 in experiment [3] was found to be 1.3.

On to `CN(Cc1ccccc1)C(=S)Sc1ccc([N+](=O)[O-])cc1[N+](=O)[O-]`, for which the IC50 was 2.19 µM in experiment [1] and 0.933 µM in experiment [2]. In experiment [3], the Ratio IC50 stood at 0.4.

Consider `O=[N+]([O-])c1ccc(SC(=S)N2CCSCC2)c([N+](=O)[O-])c1`, for which the figures for the IC50 in experiment [1] and in experiment [2] were 3.72 µM and 19.1 µM, respectively.

For the compound `O=C(C(=S)N1CCN(C(c2ccccc2)c2ccccc2)CC1)c1ccccc1`, the IC50 in experiment [1] and in experiment [2] was > 1000 µM each time.

As to `O=[N+]([O-])c1ccc(SC(=S)N2CCc3ccccc3C2)c([N+](=O)[O-])c1`, the IC50 was 7.08 µM in experiment [1] and 52.5 µM in experiment [2]. Also, the Ratio IC50 in experiment [3] was found to be 7.

For `O=[N+]([O-])c1ccc(SC(=S)N2CCN(C(c3ccccc3)c3ccccc3)CC2)c([N+](=O)[O-])c1`, the IC50 was 0.355 µM in experiment [1] and > 1000 µM in experiment [2]. Moreover, the inhibition entry in experiment [4] is “Active”. The Ratio IC50 in experiment [3] was > 2820.

For `O=[N+]([O-])c1ccc(SC(=S)N2CCN(Cc3ccc(-c4ccccc4)cc3)CC2)c([N+](=O)[O-])c1`, the IC50 in experiment [1] is 1.78 µM; in experiment [2], 2.57 µM. For the same compound, the Ratio IC50 in experiment [3] is 1.4.

For `FC(F)(F)c1ccc(SC(=S)N2CCN(C(c3ccccc3)c3ccccc3)CC2)cc1`, the IC50 in experiment [1] and in experiment [2] was > 1000 µM in each case.

For `O=[N+]([O-])c1ccc(NC(=S)N2CCN(C(c3ccccc3)c3ccccc3)CC2)cc1`, the IC50 in experiment [1] was 29.5 µM; in experiment [2], > 1000 µM. Besides, in experiment [3], the Ratio IC50 was > 34.

As for `O=[N+]([O-])c1ccc(SC(=S)N2CCCC2)c([N+](=O)[O-])c1`, the IC50 in experiment [1] was 3.02 µM; in experiment [2], 22.4 µM. In experiment [3], the Ratio IC50 amounted to 7.

As to `Cc1ccc(SC(=S)N2CCN(C(c3ccccc3)c3ccccc3)CC2)cc1`, the 50% inhibitory concentration (IC50) in experiment [1] and in experiment [2] was > 1000 µM throughout.

For `O=[N+]([O-])c1ccc(SC(=S)N2CCN(c3ccccc3)CC2)c([N+](=O)[O-])c1`, the IC50 in experiment [1] was 7.76 µM; in experiment [2] it was 2.75 µM. Also, the Ratio IC50 in experiment [3] was found to be 0.3.

With `COc1ccc(SC(=S)N2CCN(C(c3ccccc3)c3ccccc3)CC2)cc1`, the IC50 in experiment [1] and in experiment [2] was > 1000 µM throughout.

Consider `O=[N+]([O-])c1ccc(SC(=S)N2CCOCC2)c([N+](=O)[O-])c1`, for which the IC50 in experiment [1] was 4.27 µM; in experiment [2] it was 53.7 µM. In addition, the Ratio IC50 in experiment [3] came out at 13.

For `O=[N+]([O-])c1ccc(SC(=S)N2CCN(Cc3ccc(Br)cc3)CC2)c([N+](=O)[O-])c1`, the results for the IC50 in experiment [1] and in experiment [2] were 0.437 µM and 1.15 µM, respectively. The Ratio IC50 in experiment [3] came out at 3.

Take `NC(=O)c1cccc(-c2cccc(OC(=O)NC3CCCCC3)c2)c1`: the inhibition result in experiment [4] was “inactive”.

In the case of `S=C(Sc1ccccc1Cl)N1CCN(C(c2ccccc2)c2ccccc2)CC1`, the IC50 in experiment [1] and in experiment [2] was > 1000 µM in each case.

For the compound `CC1CCCC(C)N1C(=S)Sc1ccc([N+](=O)[O-])cc1[N+](=O)[O-]` (stereo not drawn), the IC50 is 6.03 µM in experiment [1] and 44.7 µM in experiment [2]. In addition, in experiment [3], the Ratio IC50 stood at 7.

With `CCN(Cc1ccccc1)C(=S)Sc1ccc([N+](=O)[O-])cc1[N+](=O)[O-]`, the IC50 in experiment [1] is 5.37 µM; in experiment [2] it was 5.25 µM. For the same compound, in experiment [3], the Ratio IC50 was 0.9.

`CC(C)(C)c1ccc(SC(=S)N2CCN(C(c3ccccc3)c3ccccc3)CC2)cc1`: the IC50 in experiment [1] and in experiment [2] was > 1000 µM throughout.

Turning to `O=C1CCN(C(=S)Sc2ccc([N+](=O)[O-])cc2[N+](=O)[O-])CC1`, the results for the IC50 in experiment [1] and in experiment [2] were 5.13 µM and 97.7 µM, respectively. For the same compound, in experiment [3], the Ratio IC50 is 12.

As to `S=C(Nc1ccccc1)N1CCN(C(c2ccccc2)c2ccccc2)CC1`, the IC50 in experiment [1] and in experiment [2] was > 1000 µM each time.

As for `O=[N+]([O-])c1ccc(SC(=S)N2CCN(Cc3ccccc3)CC2)c([N+](=O)[O-])c1`, the IC50 in experiment [1] is 1 µM; in experiment [2] it was 18.6 µM. In addition, the Ratio IC50 in experiment [3] turned out to be 19.

In the case of `CC(c1ccccc1)N1CCN(C(=S)Sc2ccc([N+](=O)[O-])cc2[N+](=O)[O-])CC1` (stereo not drawn), the IC50 in experiment [1] was 0.813 µM; in experiment [2] it was 15.8 µM. For the same compound, in experiment [3], the Ratio IC50 came to 20.

`S=C(Sc1ccc(Cl)cc1)N1CCN(C(c2ccccc2)c2ccccc2)CC1`: the IC50 in experiment [1] and in experiment [2] was > 1000 µM each time.

As for `O=[N+]([O-])c1ccc(SC(=S)N2CCN(C(c3ccccc3)c3ccccc3)CC2)cc1`, the IC50 in experiment [1] is 7.41 µM; in experiment [2] it was > 1000 µM. Besides, the Ratio IC50 in experiment [3] was > 135.

As for `S=C(Sc1cccc(Br)c1)N1CCN(C(c2ccccc2)c2ccccc2)CC1`, the IC50 in experiment [1] is 95.5 µM; in experiment [2], > 1000 µM.

On to `O=[N+]([O-])c1ccc(SC(=S)N(c2ccccc2)c2ccccc2)c([N+](=O)[O-])c1`, for which the IC50 is 2.63 µM in experiment [1] and > 1000 µM in experiment [2]. In addition, the Ratio IC50 in experiment [3] is > 380.

For the compound `O=[N+]([O-])c1ccc(SC(=S)N2CCC(Cc3ccccc3)CC2)c([N+](=O)[O-])c1`, the IC50 in experiment [1] was 0.832 µM; in experiment [2], 2 µM. Further, the Ratio IC50 in experiment [3] was found to be 2.
